Consider eight compounds from ChEMBL document CHEMBL3576820, “Discovery of benzimidazole oxazolidinediones as novel and selective nonsteroidal mineralocorticoid receptor antagonists” (ACS Med Chem Lett, 2015).

Series [1] addresses T1, Mineralocorticoid receptor (Homo sapiens, UniProt P08235).
T1 sequence (P08235 whole entry): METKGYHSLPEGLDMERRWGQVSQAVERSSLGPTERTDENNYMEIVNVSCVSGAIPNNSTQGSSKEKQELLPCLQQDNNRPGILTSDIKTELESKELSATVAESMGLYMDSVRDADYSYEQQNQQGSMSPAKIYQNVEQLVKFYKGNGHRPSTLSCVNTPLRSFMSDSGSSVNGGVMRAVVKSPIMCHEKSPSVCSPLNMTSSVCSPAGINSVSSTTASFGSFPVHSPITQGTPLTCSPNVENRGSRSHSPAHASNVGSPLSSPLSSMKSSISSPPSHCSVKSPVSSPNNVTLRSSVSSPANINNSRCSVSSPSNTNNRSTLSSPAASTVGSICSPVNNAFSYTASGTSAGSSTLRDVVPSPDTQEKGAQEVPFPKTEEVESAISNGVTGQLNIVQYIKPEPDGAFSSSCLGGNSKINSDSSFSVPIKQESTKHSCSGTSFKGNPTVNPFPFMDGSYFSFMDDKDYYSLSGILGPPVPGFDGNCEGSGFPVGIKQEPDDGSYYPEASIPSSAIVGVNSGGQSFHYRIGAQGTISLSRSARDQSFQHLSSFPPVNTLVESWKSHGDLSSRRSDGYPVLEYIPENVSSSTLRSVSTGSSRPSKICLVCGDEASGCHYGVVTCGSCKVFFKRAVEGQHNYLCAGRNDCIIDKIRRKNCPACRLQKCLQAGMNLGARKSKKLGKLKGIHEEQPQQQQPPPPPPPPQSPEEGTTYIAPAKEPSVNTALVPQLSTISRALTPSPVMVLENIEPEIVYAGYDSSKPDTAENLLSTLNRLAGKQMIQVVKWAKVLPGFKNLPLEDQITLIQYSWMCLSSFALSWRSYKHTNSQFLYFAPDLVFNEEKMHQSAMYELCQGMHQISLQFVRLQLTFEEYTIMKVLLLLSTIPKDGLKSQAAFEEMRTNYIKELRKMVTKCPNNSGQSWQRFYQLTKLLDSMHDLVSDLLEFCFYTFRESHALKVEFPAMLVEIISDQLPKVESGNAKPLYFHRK
Kind of series: Antagonist activity at human mineralocorticoid receptor overexpressed in CHOK1 cells assessed as inhibition of aldosterone-induced protein interaction with coactivator peptide after 6 hrs by luminescence assay. In kind it is cell-based, CHO-K1.

A short description of series [2]: Metabolic stability in human liver microsomes assessed as compound remaining at 1 uM after 0.5 hrs. The class given is ADME. To be noted: read-out: Stability.
The target in another series is T2, Glucocorticoid receptor (Homo sapiens, UniProt P04150).
T2 sequence (P04150 whole entry): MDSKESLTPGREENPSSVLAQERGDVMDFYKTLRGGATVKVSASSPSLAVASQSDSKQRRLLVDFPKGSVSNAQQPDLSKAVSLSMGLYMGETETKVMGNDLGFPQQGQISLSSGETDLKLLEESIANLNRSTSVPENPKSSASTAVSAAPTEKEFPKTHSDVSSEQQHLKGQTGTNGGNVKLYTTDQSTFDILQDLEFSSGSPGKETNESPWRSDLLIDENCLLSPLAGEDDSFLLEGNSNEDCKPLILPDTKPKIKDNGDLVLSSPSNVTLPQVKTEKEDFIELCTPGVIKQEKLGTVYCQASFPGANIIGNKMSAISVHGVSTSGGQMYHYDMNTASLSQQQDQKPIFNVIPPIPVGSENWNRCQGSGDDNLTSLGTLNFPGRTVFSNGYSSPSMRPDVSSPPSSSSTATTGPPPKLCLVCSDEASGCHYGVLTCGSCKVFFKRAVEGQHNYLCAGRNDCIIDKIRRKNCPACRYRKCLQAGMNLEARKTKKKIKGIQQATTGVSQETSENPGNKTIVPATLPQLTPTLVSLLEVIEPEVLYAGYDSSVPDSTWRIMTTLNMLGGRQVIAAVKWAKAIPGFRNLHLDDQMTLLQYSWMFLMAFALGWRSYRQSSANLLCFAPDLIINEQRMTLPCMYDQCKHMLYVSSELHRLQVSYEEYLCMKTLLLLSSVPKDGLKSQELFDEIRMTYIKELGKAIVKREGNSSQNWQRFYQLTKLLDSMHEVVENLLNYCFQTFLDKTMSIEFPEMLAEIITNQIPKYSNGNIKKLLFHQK
The series is described as follows: Antagonist activity at human glucocorticoid receptor expressed in CHOK1 cells assessed as inhibition of dexamethasone-induced protein interaction with steroid receptor co-activator peptide after overnight incubation by beta-galactosidase reporter gene assay. In kind it is cell-based, CHO-K1.

The target of the next series is T3, Estrogen receptor (Homo sapiens, UniProt P03372).
T3 sequence (P03372 whole entry): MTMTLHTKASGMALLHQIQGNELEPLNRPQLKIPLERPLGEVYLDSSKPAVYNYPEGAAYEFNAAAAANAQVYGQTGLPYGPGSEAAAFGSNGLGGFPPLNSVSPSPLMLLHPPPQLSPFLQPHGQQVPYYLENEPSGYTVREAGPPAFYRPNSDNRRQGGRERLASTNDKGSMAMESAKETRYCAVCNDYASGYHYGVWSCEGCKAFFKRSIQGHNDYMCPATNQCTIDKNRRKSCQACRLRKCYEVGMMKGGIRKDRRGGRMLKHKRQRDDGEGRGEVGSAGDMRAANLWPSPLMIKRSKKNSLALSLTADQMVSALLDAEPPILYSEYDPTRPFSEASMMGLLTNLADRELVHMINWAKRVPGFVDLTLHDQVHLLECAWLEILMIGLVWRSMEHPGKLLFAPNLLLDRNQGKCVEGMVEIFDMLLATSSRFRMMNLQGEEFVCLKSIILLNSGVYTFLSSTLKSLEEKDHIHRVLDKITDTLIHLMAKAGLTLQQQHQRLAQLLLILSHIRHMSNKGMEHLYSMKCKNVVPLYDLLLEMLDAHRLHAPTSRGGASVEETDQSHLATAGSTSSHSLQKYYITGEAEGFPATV
Kind of series: Antagonist activity at human estrogen receptor alpha expressed in CHOK1 cells assessed as inhibition of beta-estradiol-induced protein interaction with steroid receptor co-activator peptide after overnight incubation by beta-galactosidase reporter gene assay. The class given is cell-based, CHO-K1.

The target of series [3] is T4, Mineralocorticoid receptor (Homo sapiens) (UniProt P08235).
T4 sequence (whole entry): T1 sequence (P08235 whole entry)
Kind of series: Agonist activity at human mineralocorticoid receptor by cell-based assay.

Series [4] is described as follows: Oral bioavailability in Wistar han rat at 2 mg/kg. The note with it: in vivo. In kind it is ADME, organism-based. The essentials:
(§1)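 Wistar Han rats. IV dose 1 mg/kg in DMSO/PEG200/water (10:60:30), n=2. Oral dose 2 mg/kg in imwitor/tween (1:1) by gavage, n=3. Values are averages. Derived: F%, plasma clearance, Vdss, terminal half-life and oral AUC normalized to dose.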

The nature of series [5]: Volume of distribution at steady state in Wistar han rat at 2 mg/kg, po and 1 mg/kg, iv. The class given is ADME, organism-based. To be noted: in vivo, read-out: Vdss. The procedure, abridged:
as §1

Series [6] is described as follows: Terminal half life in Wistar han rat at 2 mg/kg, po and 1 mg/kg, iv. The class given is ADME, organism-based. To be noted: in vivo, read-out: beta t1/2 (converted). The procedure, abridged: as §1
Another series deals with Rattus norvegicus. Kind of series: Dose normalized AUC in Wistar han rat at 2 mg/kg, po. The class given is ADME, organism-based. The note with it: in vivo. The procedure, abridged:
as §1

Series [7] in a line: Fraction unbound in 10% human plasma. The class given is ADME, cell-free. The note with it: 10% plasma. The procedure, abridged: (§2)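 Free fraction measured in the presence of 10% plasma (human or rat), taken as correlating with the free fraction in whole plasma.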
Series [8] can be described thus: Fraction unbound in 10% rat plasma. The class given is ADME, cell-free. To be noted: 10% plasma. The essentials: as §2

Active and inactive are the calls of the source. The calls are words filed in the database; no cut-off is given here.

On to `C[C@H](c1ccc(F)cc1)N1C(=O)O[C@](Cc2ccccc2)(c2nc3cc(NS(C)(=O)=O)ccc3[nH]2)C1=O`, for which the IC50 in series [1] is 0.22 µM; at Glucocorticoid receptor it was greater than 20 µM; on Estrogen receptor, 17 µM. For the same compound, in series [2], the remaining at 0.5 h, 1 µM is 93%. Further, the outcome in series [3] was inactive. The compound further yielded a bioavailability in [4] of 6%. Moreover, the Vd in [5] came out at 1.8 L/kg. In series [6], the half-life is 1.6 h. In the series on Rattus norvegicus, this compound returned an AUC/dose of 0.067 µM·kg·h/mg. Also, the fraction unbound in series [7] stood at 0.034; in series [8] it was 0.064.
For the compound `C[C@H](c1ccc(F)cc1)N1C(=O)O[C@](Cc2ccccc2)(c2nc3cc(-c4cccnc4)ccc3[nH]2)C1=O`, the 50% inhibitory concentration (IC50) in series [1] stood at 0.034 µM; on Glucocorticoid receptor it was 3.1 µM; on Estrogen receptor it was 7.9 µM. In addition, in [2], the remaining at 0.5 h, 1 µM came out at 94%. Besides, in series [3], the outcome was inactive. In addition, the bioavailability in [4] worked out at 11%. The Vd in series [5] was 5 L/kg. Further, the half-life in series [6] was 0.94 h. The compound also yielded an AUC/dose in the series with Rattus norvegicus of 0.046 µM·kg·h/mg. Also, the figures for the fraction unbound in series [7] and in series [8] were 0.002 and 0.008, respectively.
Take `C[C@H](c1ccc(F)cc1)N1C(=O)O[C@](Cc2ccccc2)(c2nc3cc(Cl)ccc3[nH]2)C1=O`: the results for the IC50 (in series [1]; at Glucocorticoid receptor; on Estrogen receptor) were 0.16 µM, 3.8 µM and 3.3 µM, respectively. For the same compound, in series [2], the remaining at 0.5 h, 1 µM was found to be 55%. For the same compound, the outcome in [3] was inactive. This compound also yielded a bioavailability in [4] of 15%. In [5], the Vd was determined as 4.6 L/kg. In [6], the half-life is 1.5 h. Further, in the series on Rattus norvegicus, the AUC/dose was found to be 0.11 µM·kg·h/mg. Besides, the fraction unbound in series [7] worked out at 0.002; in series [8], 0.01.
In the case of `C[C@H](c1ccc(F)cc1)N1C(=O)O[C@](Cc2ccccc2)(c2nc3cc(-c4cc[nH]n4)ccc3[nH]2)C1=O`, the half-maximal inhibitory concentration (IC50) in [1] is 0.12 µM; on Glucocorticoid receptor it was 3 µM; on Estrogen receptor, 6.3 µM. Further, in series [2], the remaining at 0.5 h, 1 µM is 86%. For the same compound, in [3], the result was inactive. The compound further showed a bioavailability in [4] of 27%. In [5], the Vd was found to be 1.6 L/kg. In addition, the half-life in series [6] was 1.8 h. For the same compound, the AUC/dose in the series on Rattus norvegicus is 0.49 µM·kg·h/mg. The values for the unbound share (fraction unbound) in [7] and in series [8] were 0.04 and 0.017, respectively.
Take `Cc1nocc1-c1ccc2[nH]c([C@@]3(Cc4ccccc4)OC(=O)N([C@H](C)c4ccc(F)cc4)C3=O)nc2c1`: the IC50 in [1] is 0.039 µM; on Glucocorticoid receptor it was 2.9 µM; on Estrogen receptor it was 4.9 µM. Further, the remaining at 0.5 h, 1 µM in series [2] turned out to be 27%. For the same compound, the result in series [3] was inactive. For the same compound, in [4], the bioavailability stood at 54%. Also, the Vd in series [5] came to 1.9 L/kg. In series [6], the half-life is 1.2 h. In the series on Rattus norvegicus, this compound showed an AUC/dose of 0.79 µM·kg·h/mg.
Consider `C[C@H](c1ccc(F)cc1)N1C(=O)O[C@](Cc2ccccc2)(c2nc3cc(C(F)(F)F)ccc3[nH]2)C1=O`, for which the IC50 in [1] was found to be 0.12 µM; on Glucocorticoid receptor, 3.4 µM; at Estrogen receptor, 3 µM. Besides, in series [2], the remaining at 0.5 h, 1 µM stood at 89%. Moreover, the outcome in [3] was inactive. Further, the bioavailability in series [4] stood at 36%. The Vd in series [5] turned out to be 3.4 L/kg. For the same compound, in [6], the half-life is 1.7 h. The AUC/dose in the series on Rattus norvegicus is 0.33 µM·kg·h/mg. In addition, the values for the fraction unbound in series [7] and in series [8] were 0.002 and 0.007, respectively.
On to `C[C@H](c1ccc(F)cc1)N1C(=O)O[C@](Cc2ccccc2)(c2nc3c(NS(C)(=O)=O)cccc3[nH]2)C1=O`, for which the IC50 in series [1] is 0.21 µM; on Glucocorticoid receptor, 17 µM; at Estrogen receptor, greater than 20 µM. In [2], the remaining at 0.5 h, 1 µM came to 46%. Besides, the result in series [3] was inactive. The compound also gave a bioavailability in series [4] of 15%. For the same compound, in [5], the Vd is 3.2 L/kg. In addition, the half-life in [6] is 1.2 h. Moreover, the AUC/dose in the series with Rattus norvegicus worked out at 0.085 µM·kg·h/mg. For the same compound, the fraction unbound in [7] was determined as 0.058; in series [8] it was 0.064.
For `C[C@H](c1ccc(F)cc1)N1C(=O)O[C@](Cc2ccccc2)(c2nc3cc(N4CCOCC4)ccc3[nH]2)C1=O`, the IC50 in series [1] turned out to be 0.04 µM; at Glucocorticoid receptor, 4.9 µM; on Estrogen receptor, 6.1 µM. Further, the remaining at 0.5 h, 1 µM in series [2] was determined as 81%. Also, in series [3], the outcome was inactive. The same compound had a bioavailability in series [4] of 44%. Further, the Vd in [5] is 2.3 L/kg. Moreover, the half-life in series [6] is 0.69 h. Also, in the series with Rattus norvegicus, the AUC/dose came to 0.07 µM·kg·h/mg. Besides, the values for the free fraction (fraction unbound) in series [7] and in [8] were 0.093 and 0.065, respectively.
